Data: ChEMBL document CHEMBL1800057, “Discovery of dual inducible/neuronal nitric oxide synthase (iNOS/nNOS) inhibitor development candidate 4-((2-cyclobutyl-1H-imidazo[4,5-b]pyrazin-1-yl)methyl)-7,8-difluoroquinolin-2(1H)-one (KD7332) part 2: identification of a novel, potent, and selective series of benzimidazole-quinolinone …” (J Med Chem, 2010)

Assays:
Homo sapiens [1] = species: Homo sapiens; test: Ratio of IC50 for human nNOS to EC50 for human iNOS
Homo sapiens [2] = species: Homo sapiens; test: Ratio of IC50 for human eNOS to EC50 for human iNOS
[3] = AUC in mouse at 3 mg/kg, iv and 10 mg/kg, po; type: ADME, organism-based; details: plasma
Liver = test: Half life in mouse liver microsomes assessed as formation of oxidation product and glucuronide conjugate; type: ADME, Microsome
Method in brief: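 Mouse liver microsomes run under combined phase I oxidation and phase II glucuronide conjugation; half-life reported in minutes.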

Mus musculus = test: Inhibition of LPS-induced iNOS activation in BALB/c mouse assessed as plasma nitrate levels at 30 mg/kg administered via oral gavage before LPS challenge measured after 6 to 8 hrs using 2,3-diaminonaphthalene by fluorescence assay relative to control; type: functional
Method in brief: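 Male BALB/c mice dosed by oral gavage (90% PEG/5% Tween 80/5% PVP + 0.5% w/v CMC) immediately before LPS (10 mg/kg ip in 0.9% NaCl). Mice killed at 6 h. EDTA plasma analysed for nitrate and drug levels; nitrite measured by DAN fluorescence.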

[4] = molecular target: T1, Nitric oxide synthase, inducible (Mus musculus, UniProt P29477); test: Inhibition of mouse iNOS expressed in HEK293 cells assessed as inhibition of nitric oxide production after 18 hrs using 2,3-diaminonaphthalene by fluorescence assay; type: cell-based
T1 sequence (P29477 whole entry): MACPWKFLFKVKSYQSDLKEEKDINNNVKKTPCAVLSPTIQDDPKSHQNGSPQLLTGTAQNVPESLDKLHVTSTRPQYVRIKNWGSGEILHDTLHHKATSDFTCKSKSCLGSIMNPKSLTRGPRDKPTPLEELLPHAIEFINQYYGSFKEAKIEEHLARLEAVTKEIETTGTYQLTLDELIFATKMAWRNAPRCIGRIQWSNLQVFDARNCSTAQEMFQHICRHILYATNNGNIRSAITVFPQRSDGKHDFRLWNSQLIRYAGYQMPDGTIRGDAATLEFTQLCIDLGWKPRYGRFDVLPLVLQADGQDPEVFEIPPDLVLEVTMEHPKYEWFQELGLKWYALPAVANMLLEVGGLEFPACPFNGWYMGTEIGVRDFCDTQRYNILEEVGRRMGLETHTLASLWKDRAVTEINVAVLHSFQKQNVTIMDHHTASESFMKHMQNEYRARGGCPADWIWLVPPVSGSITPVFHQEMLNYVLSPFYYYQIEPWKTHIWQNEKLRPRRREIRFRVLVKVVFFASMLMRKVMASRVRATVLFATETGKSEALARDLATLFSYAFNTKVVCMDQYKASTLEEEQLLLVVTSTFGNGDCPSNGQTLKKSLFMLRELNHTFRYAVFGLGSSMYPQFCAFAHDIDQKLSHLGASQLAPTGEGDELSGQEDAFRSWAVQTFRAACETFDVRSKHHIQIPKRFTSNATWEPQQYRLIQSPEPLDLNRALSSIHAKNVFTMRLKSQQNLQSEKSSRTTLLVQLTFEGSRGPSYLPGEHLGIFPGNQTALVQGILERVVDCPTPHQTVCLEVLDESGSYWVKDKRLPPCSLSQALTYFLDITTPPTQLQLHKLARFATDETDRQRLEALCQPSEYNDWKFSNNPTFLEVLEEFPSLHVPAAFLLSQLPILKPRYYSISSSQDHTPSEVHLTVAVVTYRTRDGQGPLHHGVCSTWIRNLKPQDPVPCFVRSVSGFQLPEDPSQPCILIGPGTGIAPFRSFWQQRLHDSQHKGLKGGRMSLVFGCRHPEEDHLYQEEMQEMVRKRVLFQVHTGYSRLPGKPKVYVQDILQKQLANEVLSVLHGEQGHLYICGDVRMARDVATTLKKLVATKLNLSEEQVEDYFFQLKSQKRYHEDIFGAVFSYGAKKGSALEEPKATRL
Method in brief: (§1)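 HEK293 cells grown to ~70% confluence in DMEM/10% FBS with pen/strep, transiently transfected with 10 μg human or murine iNOS plasmid plus Fugene 6 for 4 h at 37 °C, 10% CO2. Cells replated at 5e5 cells/mL and dosed with compound at once; 1400W (100 μM final) as positive control. After 18 h, DAN (10 μg/mL final) in HCl (0.1 N final) added for 20 min at room temperature. Fluorescence read after NaOH (0.12 N final).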

[5] = molecular target: T2, Nitric oxide synthase 3 (Homo sapiens) (UniProt P29474); test: Inhibition of human eNOS expressed in HEK293 cells assessed as inhibition A23187 induced nitric oxide production at 100 uM incubated for 24 hrs measured after 18 hrs of […] challenge using 2,3-diaminonaphthalene by fluorescence assay; type: cell-based
T2 sequence (whole entry): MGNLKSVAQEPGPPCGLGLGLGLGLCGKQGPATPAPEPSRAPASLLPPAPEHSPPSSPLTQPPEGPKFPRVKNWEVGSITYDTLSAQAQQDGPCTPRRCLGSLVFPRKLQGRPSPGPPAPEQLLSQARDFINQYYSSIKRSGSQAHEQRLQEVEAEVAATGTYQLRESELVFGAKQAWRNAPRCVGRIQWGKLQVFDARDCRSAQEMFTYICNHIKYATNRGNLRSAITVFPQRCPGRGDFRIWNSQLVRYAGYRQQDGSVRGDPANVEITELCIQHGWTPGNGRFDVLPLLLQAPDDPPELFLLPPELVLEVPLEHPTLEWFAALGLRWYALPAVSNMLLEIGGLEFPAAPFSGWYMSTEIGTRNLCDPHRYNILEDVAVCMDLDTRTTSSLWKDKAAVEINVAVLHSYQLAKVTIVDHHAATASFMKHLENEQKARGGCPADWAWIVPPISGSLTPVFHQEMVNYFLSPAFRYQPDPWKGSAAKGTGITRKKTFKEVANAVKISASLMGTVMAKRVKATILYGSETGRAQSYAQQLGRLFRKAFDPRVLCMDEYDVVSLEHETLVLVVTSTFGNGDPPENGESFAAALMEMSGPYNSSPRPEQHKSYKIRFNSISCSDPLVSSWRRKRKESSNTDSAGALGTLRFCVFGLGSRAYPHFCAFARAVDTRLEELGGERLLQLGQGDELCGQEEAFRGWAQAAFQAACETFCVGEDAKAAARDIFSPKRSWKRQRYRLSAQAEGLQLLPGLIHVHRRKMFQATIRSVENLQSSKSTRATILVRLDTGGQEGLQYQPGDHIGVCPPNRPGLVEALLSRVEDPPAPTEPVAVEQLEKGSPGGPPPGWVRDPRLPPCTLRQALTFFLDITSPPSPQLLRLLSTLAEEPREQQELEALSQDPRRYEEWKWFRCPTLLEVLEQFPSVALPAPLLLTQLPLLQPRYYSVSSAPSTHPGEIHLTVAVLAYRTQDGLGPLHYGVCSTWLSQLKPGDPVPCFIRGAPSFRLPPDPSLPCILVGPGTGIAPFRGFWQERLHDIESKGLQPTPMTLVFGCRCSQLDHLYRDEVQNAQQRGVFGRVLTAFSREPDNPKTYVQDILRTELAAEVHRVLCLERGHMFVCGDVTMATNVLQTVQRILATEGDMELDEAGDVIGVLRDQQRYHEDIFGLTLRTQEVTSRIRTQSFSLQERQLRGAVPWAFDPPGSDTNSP

Nitric oxide synthase 3 = molecular target: T3, Nitric oxide synthase 3 (Homo sapiens, UniProt P29474); test: Inhibition of human eNOS expressed in HEK293 cells assessed as inhibition A23187 induced nitric oxide production incubated for 24 hrs measured after 18 hrs of […] challenge using 2,3-diaminonaphthalene by fluorescence assay; type: cell-based
T3 sequence (P29474 whole entry): T2 sequence (whole entry)
Method in brief: (§2)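 HEK293 cells transfected for 4 h at 37 °C with human nNOS (10 μg) or human eNOS (15 μg) plasmid (Fugene 6, 3:1). Cells replated at 5e5 cells/mL and dosed with compound at once; SEITU (100 μM final) as positive control. After 24 h, cells activated with A23187 (83 nM final) for eNOS or ionomycin (30 μM final) for nNOS. NO read 18 h later as nitrite-DAN fluorescence.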

[6] = molecular target: Nitric oxide synthase, inducible (Homo sapiens, UniProt P35228); test: Inhibition of human iNOS expressed in HEK293 cells assessed as inhibition of nitric oxide production after 18 hrs using 2,3-diaminonaphthalene by fluorescence assay; type: cell-based; method in brief: as §1
[7] = Half life in mouse at 10 mg/kg, po; type: ADME, organism-based; set-up: dose 10 mg/kg, route oral; details: in vivo
Nitric oxide synthase 1 [8] = molecular target: T4, Nitric oxide synthase 1 (Homo sapiens, UniProt P29475); test: Inhibition of human nNOS expressed in HEK293 cells assessed as inhibition ionomycin induced nitric oxide production incubated for 24 hrs measured after 18 hrs of ionomycin challenge using 2,3-diaminonaphthalene by fluorescence assay; type: cell-based; method in brief: as §2
[9] = Cmax in mouse at 3 mg/kg, iv and 10 mg/kg, po; type: ADME, organism-based; details: in vivo
[10] = Plasma clearance in mouse at 3 mg/kg, iv and 10 mg/kg, po; type: ADME, organism-based
[11] = Oral bioavailability in mouse at 10 mg/kg; type: ADME, organism-based; details: in vivo
[12] = Volume of distribution at steady state in mouse at 3 mg/kg, iv and 10 mg/kg, po; type: ADME, organism-based; details: in vivo, read-out: Vdss
[13] = Half life in mouse at 3 mg/kg, iv and 10 mg/kg, po; details: in vivo
[14] = AUC in rhesus monkey at 3 mg/kg, iv and 10 mg/kg, po; type: ADME, organism-based, Macaca mulatta; details: plasma
Method in brief: (§3)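 Rhesus pharmacokinetics: 3 mg/kg iv and 10 mg/kg po, HCl salt. Clp, t1/2, Vdss, Cmax, AUC, oral t1/2 and %F reported.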

[15] = Cmax in rhesus monkey at 3 mg/kg, iv and 10 mg/kg, po; type: ADME, organism-based, Macaca mulatta; details: in vivo; method in brief: as §3
[16] = Bioavailability in rhesus monkey at 3 mg/kg, iv and 10 mg/kg, po; type: ADME, organism-based, Macaca mulatta; details: in vivo; method in brief: as §3
[17] = Half life in rhesus monkey at 3 mg/kg, iv and 10 mg/kg, po; type: ADME, organism-based, Macaca mulatta; details: in vivo; method in brief: as §3
[18] = Plasma clearance in rhesus monkey at 3 mg/kg, iv and 10 mg/kg, po; type: ADME, organism-based, Macaca mulatta; method in brief: as §3
[19] = Volume of distribution at steady state in rhesus monkey at 3 mg/kg, iv and 10 mg/kg, po; type: ADME, organism-based, Macaca mulatta; details: in vivo, read-out: Vdss; method in brief: as §3
[20] = Half life in rhesus monkey at 10 mg/kg, po; type: ADME, organism-based, Macaca mulatta; set-up: dose 10 mg/kg, route oral; details: in vivo
Nitric oxide synthase 1 [21] = molecular target: T4, Nitric oxide synthase 1; test: Inhibition of human nNOS expressed in HEK293 cells assessed as inhibition ionomycin induced nitric oxide production at 10 uM incubated for 24 hrs measured after 18 hrs of ionomycin challenge using 2,3-diaminonaphthalene by fluorescence assay; type: cell-based

Sequence of Nitric oxide synthase, inducible (Homo sapiens, UniProt P35228) (P35228 whole entry): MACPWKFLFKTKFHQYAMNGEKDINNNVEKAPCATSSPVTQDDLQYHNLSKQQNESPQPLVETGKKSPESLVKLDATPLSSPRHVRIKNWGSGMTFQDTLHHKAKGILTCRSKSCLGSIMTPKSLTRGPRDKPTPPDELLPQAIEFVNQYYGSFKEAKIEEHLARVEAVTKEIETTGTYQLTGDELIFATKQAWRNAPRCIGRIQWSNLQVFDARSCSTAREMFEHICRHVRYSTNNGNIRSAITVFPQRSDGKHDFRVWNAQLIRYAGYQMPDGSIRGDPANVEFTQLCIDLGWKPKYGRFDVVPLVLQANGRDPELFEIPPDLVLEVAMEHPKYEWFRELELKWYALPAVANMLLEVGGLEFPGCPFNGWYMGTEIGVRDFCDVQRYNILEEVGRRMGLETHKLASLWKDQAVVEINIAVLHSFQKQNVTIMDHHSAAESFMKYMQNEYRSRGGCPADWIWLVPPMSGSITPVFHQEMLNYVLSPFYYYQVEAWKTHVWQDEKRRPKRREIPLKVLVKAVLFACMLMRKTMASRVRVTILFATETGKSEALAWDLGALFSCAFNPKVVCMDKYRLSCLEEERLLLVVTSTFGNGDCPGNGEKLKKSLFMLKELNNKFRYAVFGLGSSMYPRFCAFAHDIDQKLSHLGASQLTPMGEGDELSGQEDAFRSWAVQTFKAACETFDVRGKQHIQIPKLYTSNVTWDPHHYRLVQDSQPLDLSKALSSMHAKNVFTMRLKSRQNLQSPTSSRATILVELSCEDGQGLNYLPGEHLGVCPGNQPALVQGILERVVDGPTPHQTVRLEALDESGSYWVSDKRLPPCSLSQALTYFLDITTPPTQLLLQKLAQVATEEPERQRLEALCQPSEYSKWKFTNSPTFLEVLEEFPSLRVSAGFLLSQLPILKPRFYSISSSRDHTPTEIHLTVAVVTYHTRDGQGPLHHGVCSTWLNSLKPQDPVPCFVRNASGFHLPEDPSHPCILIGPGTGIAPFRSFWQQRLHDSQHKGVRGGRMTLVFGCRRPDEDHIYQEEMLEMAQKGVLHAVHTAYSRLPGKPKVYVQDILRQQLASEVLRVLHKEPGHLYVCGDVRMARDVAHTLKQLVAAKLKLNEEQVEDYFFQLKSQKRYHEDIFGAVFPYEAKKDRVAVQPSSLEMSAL
T4 sequence (P29475 whole entry): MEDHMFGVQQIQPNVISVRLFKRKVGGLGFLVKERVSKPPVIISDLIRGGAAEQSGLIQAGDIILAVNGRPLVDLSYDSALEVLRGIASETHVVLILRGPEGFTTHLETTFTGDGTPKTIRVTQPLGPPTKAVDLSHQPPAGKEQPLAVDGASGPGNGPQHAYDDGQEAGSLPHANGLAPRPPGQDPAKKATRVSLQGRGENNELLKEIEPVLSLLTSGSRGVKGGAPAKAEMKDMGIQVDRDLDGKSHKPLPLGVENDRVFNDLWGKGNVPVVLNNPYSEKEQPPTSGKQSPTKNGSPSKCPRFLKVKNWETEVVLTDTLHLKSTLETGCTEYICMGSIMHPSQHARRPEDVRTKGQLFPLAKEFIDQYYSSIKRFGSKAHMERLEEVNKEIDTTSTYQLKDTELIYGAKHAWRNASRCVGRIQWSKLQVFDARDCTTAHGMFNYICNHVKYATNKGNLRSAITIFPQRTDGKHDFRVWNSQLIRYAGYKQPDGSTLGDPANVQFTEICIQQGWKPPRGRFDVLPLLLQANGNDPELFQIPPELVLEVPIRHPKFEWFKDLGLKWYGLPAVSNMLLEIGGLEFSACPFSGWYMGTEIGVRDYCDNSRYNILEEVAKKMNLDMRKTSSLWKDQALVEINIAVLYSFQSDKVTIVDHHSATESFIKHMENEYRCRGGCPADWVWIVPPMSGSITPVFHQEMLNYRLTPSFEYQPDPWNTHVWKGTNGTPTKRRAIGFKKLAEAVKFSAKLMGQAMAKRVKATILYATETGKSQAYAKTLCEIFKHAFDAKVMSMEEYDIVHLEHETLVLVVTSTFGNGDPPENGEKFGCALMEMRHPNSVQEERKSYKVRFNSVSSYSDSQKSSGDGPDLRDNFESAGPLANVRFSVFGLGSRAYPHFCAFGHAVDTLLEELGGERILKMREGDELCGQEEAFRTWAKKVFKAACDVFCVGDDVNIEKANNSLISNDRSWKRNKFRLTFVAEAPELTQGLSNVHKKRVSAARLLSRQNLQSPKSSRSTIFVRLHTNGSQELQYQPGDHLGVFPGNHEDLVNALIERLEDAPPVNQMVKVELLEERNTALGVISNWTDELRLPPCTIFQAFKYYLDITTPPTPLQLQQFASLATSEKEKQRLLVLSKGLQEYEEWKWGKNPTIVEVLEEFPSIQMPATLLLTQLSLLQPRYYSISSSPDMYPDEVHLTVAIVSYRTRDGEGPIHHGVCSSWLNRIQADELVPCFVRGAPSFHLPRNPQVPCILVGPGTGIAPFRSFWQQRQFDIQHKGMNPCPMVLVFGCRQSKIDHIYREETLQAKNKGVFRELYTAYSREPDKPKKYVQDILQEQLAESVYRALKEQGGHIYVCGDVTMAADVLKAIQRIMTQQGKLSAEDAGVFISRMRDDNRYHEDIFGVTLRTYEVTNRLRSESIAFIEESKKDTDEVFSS

CN(C)c1ccnc2c1nc(C1CCC1)n2Cc1cc(=O)[nH]c2c(F)c(F)ccc12
Ratio EC50 (Homo sapiens [1]): 5.9 | Ratio EC50 (Homo sapiens [2]): > 590 | AUC [3]: 700 ng·h/mL | t1/2 (Liver): 0.13 h | inhibition in vivo at 30 mg/kg (Mus musculus): 30% | EC50 [4]: 1800 nM | inhibition [5]: < 50% | EC50 (Nitric oxide synthase 3): > 100000 nM | EC50 [6]: 170 nM | half-life [7]: 1.4 h | EC50 (Nitric oxide synthase 1 [8]): 1000 nM | Cmax [9]: 400 ng/mL

Cc1ncsc1-c1nc2ccccc2n1Cc1cc(=O)[nH]c2c(F)c(F)ccc12
Ratio EC50 (Homo sapiens [1]): 0.8 | clearance [10]: 12 mL/min/kg | Ratio EC50 (Homo sapiens [2]): 3.8 | bioavailability [11]: 39% | AUC [3]: 5670 ng·h/mL | t1/2 (Liver): 1.63 h | inhibition in vivo at 30 mg/kg (Mus musculus): 30% | Vd [12]: 1.2 L/kg | half-life [13]: 2.3 h | EC50 [4]: 10300 nM | EC50 (Nitric oxide synthase 3): 6800 nM | EC50 [6]: 1800 nM | half-life [7]: 3.1 h | EC50 (Nitric oxide synthase 1 [8]): 1500 nM | Cmax [9]: 3800 ng/mL

CC(C)Cc1nc2nccnc2n1Cc1cc(=O)[nH]c2c(F)c(F)ccc12.Cl
AUC [14]: 3200 ng·h/mL | Cmax [15]: 210 ng/mL | bioavailability [16]: 59% | half-life [17]: 21 h | clearance [18]: 18 mL/min/kg | Vd [19]: 19 L/kg | half-life [20]: 15 h

Cl.O=c1cc(Cn2c(C3CCC3)nc3nccnc32)c2ccc(F)c(F)c2[nH]1
AUC [14]: 18000 ng·h/mL | Cmax [15]: 3300 ng/mL | bioavailability [16]: 63% | half-life [17]: 13 h | clearance [18]: 6 mL/min/kg | Vd [19]: 3 L/kg | half-life [20]: 9 h

O=c1cc(Cn2c(CC3CCCC3)nc3ccccc32)c2ccc(F)c(F)c2[nH]1
Ratio EC50 (Homo sapiens [1]): > 6 | Ratio EC50 (Homo sapiens [2]): > 56 | inhibition (Nitric oxide synthase 1 [21]): < 50% | t1/2 (Liver): > 2 h | inhibition [5]: < 50% | EC50 (Nitric oxide synthase 3): > 100000 nM | EC50 [6]: 1770 nM | EC50 (Nitric oxide synthase 1 [8]): > 10000 nM
